For the experiment, the target named is Glutamate carboxypeptidase 2 (Homo sapiens, UniProt Q04609). As to the kind of experiment: Inhibition of human recombinant N-terminal Avi-tagged glutamate carboxypeptidase 2 extracellular domain (44 to 750 amino acids) using pteroyl-di-L-glutamate substrate by HPLC method. The gist of the method:
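Avi-GCPII (0.2 ng) in 25 mM Bis-Tris propane, 150 mM NaCl, 0.001% octaethylene glycol monododecyl ether, pH 7.4, preincubated with inhibitor (ten concentrations) 5 min at 37 °C. Reaction started with pteroyl-di-L-glutamate (20 µl of 4 µM stock), run 20 min at 37 °C, stopped with 2-PMPA. Substrate and product separated by isocratic HPLC, detected at 281 nm; IC50 from full curves, Ki mean ± SD, duplicate or triplicate.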

Glutamate carboxypeptidase 2, sequence (Q04609 whole entry, the tested form may be a part): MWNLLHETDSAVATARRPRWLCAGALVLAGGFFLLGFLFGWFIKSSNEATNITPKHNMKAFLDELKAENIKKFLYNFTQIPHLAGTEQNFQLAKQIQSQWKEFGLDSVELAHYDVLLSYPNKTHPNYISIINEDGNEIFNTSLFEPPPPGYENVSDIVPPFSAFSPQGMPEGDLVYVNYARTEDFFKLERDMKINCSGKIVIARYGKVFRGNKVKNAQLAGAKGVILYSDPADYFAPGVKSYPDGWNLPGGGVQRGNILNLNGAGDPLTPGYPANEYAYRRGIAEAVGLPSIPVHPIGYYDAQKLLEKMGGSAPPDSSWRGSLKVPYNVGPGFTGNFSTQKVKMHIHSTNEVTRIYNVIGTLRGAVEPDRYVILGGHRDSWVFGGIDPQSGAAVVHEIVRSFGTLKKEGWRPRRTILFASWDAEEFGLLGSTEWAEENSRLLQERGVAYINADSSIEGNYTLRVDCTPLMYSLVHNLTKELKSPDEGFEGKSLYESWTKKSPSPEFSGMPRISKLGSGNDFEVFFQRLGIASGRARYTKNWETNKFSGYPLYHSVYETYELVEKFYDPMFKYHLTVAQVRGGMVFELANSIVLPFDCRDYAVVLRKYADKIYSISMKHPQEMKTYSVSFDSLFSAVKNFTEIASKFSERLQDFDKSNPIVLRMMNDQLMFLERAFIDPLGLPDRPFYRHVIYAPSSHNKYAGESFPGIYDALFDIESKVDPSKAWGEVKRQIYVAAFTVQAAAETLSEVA

For `O=C(O)CC[C@H](NC(=O)N[C@@H](CCCCNC(=O)Nc1ccc(Br)cc1OCCNC(=O)CCOCCOCCOCCOCCOCCOCCOCCOCCOCCOCCOCCOCCNC(=O)CCCC[C@@H]1SC[C@@H]2NC(=O)N[C@@H]21)C(=O)O)C(=O)O`, the Ki (commonly the dissociation constant of the complex between target and ligand, obtained from inhibition or displacement) came out at 221 pM.

Values taken from BindingDB's records for doi:10.1016/j.bmc.2014.05.061 (Academy of Sciences of The Czech Republic, 2014).
